For one series, the species on record is Homo sapiens. Description: Inhibition of human methionine aminopeptidase 1B at 100 uM using Met-AMC as substrate relative to control. Summed up: (§1)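 Purified MetAP at 4 µM in 50 mM HEPES with 150 mM KCl and CoCl2 at 3 molar equivalents of enzyme. pH 7.5 for SpMetAP1a and EfMetAP1a, pH 8.0 for HsMetAP1b. Substrate L-Met-AMC at 50, 100 and 150 µM. Compounds (10 mM DMSO stocks) tested over 1 to 120 µM for % inhibition; Ki by Dixon method.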

The test system of series [1] is Pseudomonas aeruginosa. In words: Antibacterial activity against Pseudomonas aeruginosa MTCC 2453 after 24 hrs by broth dilution assay. To be noted: MTCC 2453, 24 h. It counts as functional. In outline: (§2)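 Broth dilution per NCCLS in nutrient broth, serial dilutions 1000 to 7.8 µg/mL, DMSO below 4% final. Inoculum approx. 2.5×10⁶ cells/mL, 37 °C with shaking at 150 rpm for 24 h. MIC taken as the lowest concentration with no visible growth. Ciprofloxacin served as positive control.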
A general note: Broth dilution looks for growth in wells or tubes with falling amounts of substance.

For series [2], the system named is Escherichia coli. Description: Antibacterial activity against Escherichia coli MRC24 after overnight incubation. It counts as functional. Summed up: (§3)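 Multidrug-resistant E. coli isolates in Luria broth, test range 8 to 1024 µg/mL (ciprofloxacin 0.49 to 63.3 µg/mL). Inoculum 10 µL of a 1000-fold diluted 0.1 OD600 culture, incubated overnight at 37 °C. OD read at 600 nm. % inhibition = (a−b)/a×100, with media and compound-colour blanks subtracted.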

Series [3] can be described thus: Inhibition of human methionine aminopeptidase 1B using Met-AMC as substrate by Dixon method. In outline: as §1
Series [4] relates to Escherichia coli. Description: Induction of cellular damage in Escherichia coli assessed as distorted cell membrane at MIC after 1 hr by TEM analysis. It is filed as functional, organism-based.
Series [5] relates to Escherichia coli. In words: Synergistic antibacterial activity against Escherichia coli MRAE33 after 18 hrs in presence of ciprofloxacin by checkerboard method. It counts as functional. The note with it: MRAE33, 18 h. In outline:
(§4)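 Checkerboard combination with ciprofloxacin in Mueller-Hinton broth: compound 1024 to 16 µg/mL crossed with ciprofloxacin 128 to 2 µg/mL. Inoculum 5×10⁵ CFU/mL suspension, 18 h at 37 °C. Fractional inhibitory concentration index derived from the combination.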

Series [6] concerns Escherichia coli. Description: Synergistic antibacterial activity against Escherichia coli MRAE33 assessed as ciprofloxacin MIC at 16 to 1024 ug/mL after 18 hrs by checkerboard method. It counts as functional. To be noted: MRAE33, 18 h. Summed up:
as §4

Series [7] deals with Mycobacterium tuberculosis. Description: Inhibition of Mycobacterium tuberculosis methionine aminopeptidase 1C at 100 uM using Met-AMC as substrate relative to control. Summed up:
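Purified MtMetAP1c (4 µM) in 50 mM Hepes pH 7.5 with 150 mM KCl and CoCl2 at three molar equivalents of enzyme. Substrate was L-Met-AMC at 50, 100 or 150 µM. Compounds came from 10 mM DMSO stocks. Percent inhibition was taken against the uninhibited control.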

Series [8] has as its system Escherichia coli. Description: Anti-biofilm activity against Escherichia coli assessed as poor cell density at 2MIC after 24 hrs by SEM analysis. It counts as functional, organism-based.
Series [9] deals with Escherichia coli. In words: Antibacterial activity against Escherichia coli MRAE32 at 512 ug/mL after 24 hrs by broth dilution assay relative to control. It is filed as functional. In outline: as §3
Series [10] deals with Streptococcus pneumoniae. Description: Induction of cellular damage in Streptococcus pneumoniae assessed as distorted cell membrane at MIC after 1 hr by TEM analysis. It counts as functional, organism-based.
The subject of another series is CHO. In words: Cytotoxicity against CHO cells at 50 ug/mL after 48 hrs by MTT assay. The note with it: chinese hamster. It counts as cell-based, Cricetulus griseus. Summed up:
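MTT assay: cells maintained in DMEM with 10% FBS and penicillin/streptomycin at 37 °C, 5% CO2. Seeded at approx. 2×10⁴ cells/well, 24 h before treatment, then exposed to 10 to 400 µg/mL for 48 h at 37 °C. MTT (5 mg/mL stock in PBS) added for 4 h, formazan dissolved in DMSO, A570 read. Triplicate wells; viability given relative to untreated cells.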
On the technique in general: Tetrazolium dyes change colour on reduction, which living cells bring about.

For series [11], the system named is Escherichia coli. Description: Anti-biofilm activity against Escherichia coli after 24 hrs by XTT assay. It counts as functional, organism-based. In outline: (§5)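 Biofilm XTT reduction assay: serial dilutions 1000 to 7.8 µg/mL in tryptic soy broth, inoculum approx. 5×10⁵ CFU/mL, 37 °C for 24 h static. Non-adherent cells removed by PBS wash, XTT added, 90 min at 37 °C in dark, absorbance at 490 nm. IC50 (50% inhibition of biofilm formation) read from dose-response curves.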

Series [12] deals with Pseudomonas aeruginosa. Description: Bactericidal activity against Pseudomonas aeruginosa at 1 to 2 times MIC after 24 hrs by spectrophotometric analysis. It is filed as functional, organism-based. In outline: (§6)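 Growth kinetics in 50 mL nutrient broth seeded at approx. 2×10⁶ cells/mL, compound at 2MIC, MIC and ½MIC, 37 °C at 160 rpm. Ciprofloxacin 10 µg/mL as positive control. 1 mL aliquots taken every 2 h from 0 to 22 h. Turbidity read at 600 nm and OD plotted against time.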

The nature of series [13]: Inhibition of Enterococcus faecalis methionine aminopeptidase 1A using Met-AMC as substrate by Dixon method. Summed up: as §1
Series [14] has as its system Streptococcus pneumoniae. In words: Antibacterial activity against Streptococcus pneumoniae MTCC 655 after 24 hrs by broth dilution assay. The note with it: MTCC 655, 24 h. It counts as functional. Summed up: as §2
A further series relates to Enterococcus faecalis. In words: Anti-biofilm activity against Enterococcus faecalis after 24 hrs by XTT assay. It is filed as functional, organism-based. Summed up:
as §5

For series [15], the system named is Escherichia coli. Description: Antibacterial activity against Escherichia coli MRC24 at 512 ug/mL after 24 hrs by broth dilution assay relative to control. It counts as functional. Summed up: as §3
The subject of the next series is Salmonella typhimurium. In words: Antibacterial activity against Salmonella typhimurium MTCC 3224 after 24 hrs by broth dilution assay. It counts as functional, Salmonella enterica subsp. enterica serovar Typhimurium. The note with it: Salmonella enterica, MTCC 3224, 24 h. In outline: as §2
Series [16] concerns Escherichia coli. In words: Synergistic antibacterial activity against Escherichia coli MRA11 assessed as fractional inhibitory concentration index after 18 hrs in presence of ciprofloxacin by checkerboard method. It is filed as functional. In outline:
as §4

Series [17] deals with Escherichia coli. Description: Synergistic antibacterial activity against Escherichia coli MRC17 after 18 hrs in presence of ciprofloxacin by checkerboard method. It is filed as functional. The note with it: MRC17, 18 h. Summed up: as §4
In series [18] the test system is Pseudomonas aeruginosa. In words: Bactericidal activity against Pseudomonas aeruginosa at sub-MIC after 10 hrs by spectrophotometric analysis. It is filed as functional, organism-based. Summed up: as §6

Structures are written as SMILES. pKi: −log10 of the molar value. ≈ marks a conversion by molar mass, not a printed value. Calls of active or inactive are those of the source.

The inhibition is the change of the read-out against control, counted positive when it falls. One may read the MIC as the smallest concentration in the dilution series that meets the test's criterion for growth inhibition. Broadly, the pKi is the Ki on a negative log10 scale, so that one unit is a factor of ten. A higher pKi goes with a low Ki. As a reminder, the IC50 is the concentration that inhibits the measured activity by half. A high value points to weaker potency. Consider `Cc1c(C(=O)/C=C(\O)C(=O)N[C@H](C)C(=O)O)oc2ccc(Br)cc12`, for which the inhibition in the series listed under Homo sapiens amounted to 87.5%; in [7], 87.7%. Moreover, the minimum inhibitory concentration (MIC) was found to be 250 µg/mL (≈ 631 µM) against Pseudomonas aeruginosa [1]; 16 µg/mL in the series on Escherichia coli [5]; 2 µg/mL with Escherichia coli [6]; 62.5 µg/mL (≈ 158 µM) in the series on Streptococcus pneumoniae [14]; 500 µg/mL (≈ 1260 µM) in the series with Salmonella typhimurium; 512 µg/mL in the series on Escherichia coli [17]. The molecule also came in with an ICmax with Escherichia coli [2] of 512 µg/mL. The negative-log Ki (pKi) in series [3] was 4.66; in series [13] it was 4.92. In addition, the outcome with Escherichia coli [4], in the series with Escherichia coli [8], in the series with Streptococcus pneumoniae [10], with Pseudomonas aeruginosa [12] and in the series with Pseudomonas aeruginosa [18] was Active. Besides, the Activity in the series on Escherichia coli [9] is recorded as 100%; with CHO, “Non-Toxic”; in the series with Escherichia coli [15], 100%. Besides, the 50% inhibitory concentration (IC50) with Escherichia coli [11] was 0.404 µg/mL (≈ 1.02 µM); in the series with Enterococcus faecalis, 1240 µg/mL (≈ 3140 µM). For the same molecule, the “fractional inhibitory concentration index (FICI)” value in the series on Escherichia coli [16] was determined as 1.125.

The record behind these values is ChEMBL document CHEMBL4330067, “Synthesis and mechanistic studies of diketo acids and their bioisosteres as potential antibacterial agents” (Eur J Med Chem, 2019).
